Results taken from ChEMBL document CHEMBL1122615, “Design and synthesis of naltrexone-derived affinity labels with nonequilibrium opioid agonist and antagonist activities. Evidence for the existence of different mu receptor subtypes in different tissues” (J Med Chem, 1984).
pIC50: −log10 of the molar value. Several values for one entry are separate records, joined by “and”; a condition that tells them apart may be missing. Equal values may be shown once. Activity calls are given as the source filed them. The calls are words filed in the database; no cut-off is given here.

How the values were obtained:
[1] = species on record: Cavia porcellus; test: The agonist potency in the guinea pig ileal longitudinal muscle preparation (GPI) was determined relative to morphine as control; type: functional, Muscle tissue
[2] = species on record: Mus musculus; test: The agonist potency was assessed by measuring the inhibition of contraction at a single concentration (200 nM); type: functional
[3] = biological target: Mu-type opioid receptor (Homo sapiens) (UniProt P35372); test: Compound was tested for irreversible antagonist activity at mu receptor by determining by MVD response to DADLE after 30 min incubation at 20 nM; type: functional
[4] = species on record: Cavia porcellus; test: Compound was tested for persistent effect, percent inhibition of twitch that is not reversed by >=20 washings following 30 -min incubation at 20 nM; type: functional
[5] = biological target: Mu-type opioid receptor (Homo sapiens) (UniProt P35372); test: Compound was tested for irreversible antagonist activity at mu receptor by determining by MVD response to morphine after 30 min incubation at 200 nM; type: functional
[6] = biological target: Kappa-type opioid receptor (Homo sapiens) (UniProt P41145); test: Irreversible antagonist activity at kappa receptor as ileal response to ethylketazocine after 30 min incubation at 20 nM; type: functional
[7] = species on record: Mus musculus; test: Compound was tested for persistent effect, percent inhibition contraction that is not reversed significantly by >=20 washings following a 30 min incubation at 200 nM.; type: functional
[8] = biological target: Mu-type opioid receptor (Mus musculus) (UniProt P42866); test: Irreversible antagonist activity at mouse vas deferens mu receptor against DADLE after 30 min at 200 nM; type: functional, tissue-based
[9] = biological target: Mu-type opioid receptor (Homo sapiens) (UniProt P35372); test: Irreversible antagonist activity at mu receptor by determining by ileal response to morphine after 30 min incubation at 20 nM; type: functional
[10] = species on record: Cavia porcellus; test: Compound was tested for persistent effect, percent inhibition of twitch that is not reversed by >=20 washings following 30 -min incubation at 200 nM; none; type: functional
[11] = biological target: Kappa-type opioid receptor (Homo sapiens) (UniProt P41145); test: Compound was tested for irreversible antagonist activity at kappa receptor by determining by ileal response to ethylketazocine after 30 min incubation at 200 nM; type: functional
[12] = biological target: Mu-type opioid receptor (Homo sapiens) (UniProt P35372); test: Compound was tested for irreversible antagonist activity at mu receptor by determining by ileal response to morphine after 30 min incubation at 200 nM; type: functional
[13] = species on record: Mus musculus; test: (§1) The agonist potency was assessed by measuring the inhibition of contraction at a single concentration (200 nM).; type: functional
[14] = The relative rate (to beta FNA) in the reaction of Michael acceptors with cysteine at pH 7.4 at 25 degree Celsius in the presence of 13 fold excess cysteine was reported for half-life.; type: ADME
Outline: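 Reaction with a 13-fold excess of cysteine at pH 7.4, 25 °C under rapid stirring; aliquots quenched by acidification to pH 1 at timed intervals. Remaining compound quantified by reversed-phase HPLC (UV 254 nm, internal standard), four intervals in duplicate. Half-life taken from the slope of log amount remaining vs time; rate expressed relative to β-FNA.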

[15] = species on record: Mus musculus; test: Compound was tested for persistent effect, percent inhibition contraction that is not reversed significantly by >=20 washings following a 30 min incubation at 20 nM.; type: functional
[16] = biological target: Mu-type opioid receptor (Homo sapiens) (UniProt P35372); test: Compound was tested for irreversible antagonist activity at mu receptor by determining by MVD response to DADLE after 30 min incubation at 10 nM; type: functional
[17] = species on record: Cavia porcellus; test: Evaluated for the inhibition concentration in the guinea pig ileal longitudinal muscle preparation (GPI); type: functional, Muscle tissue
[18] = species on record: Cavia porcellus; test: (§2) Compound was tested for persistent effect, percent inhibition of twitch that is not reversed by >=20 washings following 30 -min incubation at 200 nM; type: functional
[19] = (§3) Compound was tested for irreversible antagonist activity at kappa receptor by determining by ileal response to ethylketazocine after 30 min incubation at 1000 nM; type: functional
[20] = biological target: Mu-type opioid receptor (Homo sapiens) (UniProt P35372); test: Compound was tested for irreversible antagonist activity at mu receptor by determining by MVD response to DADLE after 30 min incubation at 30 nM; type: functional
[21] = species on record: Mus musculus; test: The agonist potency was assessed by measuring the inhibition of contraction at a single concentration (30 nM).; type: functional
[22] = biological target: Mu-type opioid receptor (Homo sapiens) (UniProt P35372); test: Compound was tested for irreversible antagonist activity at mu receptor by determining by ileal response to morphine after 30 min incubation at 20 nM; type: functional
[23] = biological target: Mu-type opioid receptor (Homo sapiens) (UniProt P35372); test: Compound was tested for irreversible antagonist activity at mu receptor by determining by ileal response to morphine after 30 min incubation at 10 nM; type: functional
[24] = species on record: Cavia porcellus; test: as §2; type: functional; remark: listed apart in the source
[25] = biological target: Mu-type opioid receptor (Homo sapiens) (UniProt P35372); test: Compound was tested for irreversible antagonist activity at mu receptor by determining by MVD response to DADLE after 30 min incubation at 3 nM; type: functional
[26] = species on record: Mus musculus; test: as §1; type: functional; remark: listed apart in the source
[27] = biological target: Kappa-type opioid receptor (Homo sapiens) (UniProt P41145); test: Compound was tested for irreversible antagonist activity at kappa receptor by determining by ileal response to ethylketazocine after 30 min incubation at 10 nM; type: functional
[28] = species on record: Mus musculus; test: Compound was tested for persistent effect, percent inhibition contraction that is not reversed significantly by >=20 washings following a 30 min incubation at 3 nM.; type: functional
[29] = species on record: Cavia porcellus; test: Compound was tested for persistent effect, percent inhibition of twitch that is not reversed by >=20 washings following 30 -min incubation at 20 nM; none; type: functional
[30] = biological target: Kappa-type opioid receptor (Homo sapiens) (UniProt P41145); test: Compound was tested for irreversible antagonist activity at kappa receptor by determining by ileal response to ethylketazocine after 30 min incubation at 20 nM; type: functional
[31] = biological target: Mu-type opioid receptor (Homo sapiens) (UniProt P35372); test: Compound was tested for irreversible antagonist activity at mu receptor by determining by MVD response to morphine after 30 min incubation at 100 nM; type: functional
[32] = biological target: Mu-type opioid receptor (Homo sapiens) (UniProt P35372); test: Compound was tested for irreversible antagonist activity at mu receptor by determining by ileal response to morphine after 30 min incubation at 1000 nM; type: functional
[33] = biological target: Kappa-type opioid receptor (Homo sapiens) (UniProt P41145); test: as §3; type: functional
[34] = biological target: Mu-type opioid receptor (Homo sapiens) (UniProt P35372); test: Compound was tested for irreversible antagonist activity at mu receptor by determining by MVD response to DADLE after 30 min incubation at 100 nM; type: functional
[35] = biological target: Mu-type opioid receptor (Homo sapiens) (UniProt P35372); test: Compound was tested for irreversible antagonist activity at mu receptor by determining by MVD response to DADLE after 30 min incubation at […]; type: functional
[36] = biological target: Mu-type opioid receptor (Homo sapiens) (UniProt P35372); test: Compound was tested for irreversible antagonist activity at mu receptor by determining by MVD response to morphine after 30 min incubation at 20 nM; type: functional
[37] = biological target: Mu-type opioid receptor (Homo sapiens) (UniProt P35372); test: Compound was tested for irreversible antagonist activity at mu receptor by determining by MVD response to Morphine after 30 min incubation at 200 nM; type: functional
[38] = biological target: Mu-type opioid receptor (Homo sapiens) (UniProt P35372); test: Compound was tested for irreversible antagonist activity at mu receptor by determining by MVD response to ethylketazocine after 30 min incubation at 200 nM; type: functional

Sequence of Mu-type opioid receptor (Homo sapiens) (P35372 whole entry): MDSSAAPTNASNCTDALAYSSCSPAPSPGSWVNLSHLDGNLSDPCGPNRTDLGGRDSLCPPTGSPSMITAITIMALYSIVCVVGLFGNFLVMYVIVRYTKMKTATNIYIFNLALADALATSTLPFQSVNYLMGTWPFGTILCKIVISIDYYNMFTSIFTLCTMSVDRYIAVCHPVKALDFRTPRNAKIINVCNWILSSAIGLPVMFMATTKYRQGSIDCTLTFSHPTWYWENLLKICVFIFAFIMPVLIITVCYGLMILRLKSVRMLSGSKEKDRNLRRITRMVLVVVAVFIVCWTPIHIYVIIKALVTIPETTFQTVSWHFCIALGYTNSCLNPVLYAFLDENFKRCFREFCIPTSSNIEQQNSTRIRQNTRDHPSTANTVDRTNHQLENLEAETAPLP
Sequence of Kappa-type opioid receptor (Homo sapiens) (P41145 whole entry): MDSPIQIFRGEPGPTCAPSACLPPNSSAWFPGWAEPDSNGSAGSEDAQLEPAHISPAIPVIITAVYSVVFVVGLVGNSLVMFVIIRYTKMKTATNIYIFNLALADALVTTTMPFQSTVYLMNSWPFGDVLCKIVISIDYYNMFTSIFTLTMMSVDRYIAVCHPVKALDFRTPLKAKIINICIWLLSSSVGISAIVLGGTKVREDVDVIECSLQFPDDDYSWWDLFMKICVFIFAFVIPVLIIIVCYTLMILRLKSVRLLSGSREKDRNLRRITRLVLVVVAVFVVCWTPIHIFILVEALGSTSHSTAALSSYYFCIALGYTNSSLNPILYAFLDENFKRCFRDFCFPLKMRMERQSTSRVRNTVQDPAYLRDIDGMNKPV
Sequence of Mu-type opioid receptor (Mus musculus) (P42866 whole entry): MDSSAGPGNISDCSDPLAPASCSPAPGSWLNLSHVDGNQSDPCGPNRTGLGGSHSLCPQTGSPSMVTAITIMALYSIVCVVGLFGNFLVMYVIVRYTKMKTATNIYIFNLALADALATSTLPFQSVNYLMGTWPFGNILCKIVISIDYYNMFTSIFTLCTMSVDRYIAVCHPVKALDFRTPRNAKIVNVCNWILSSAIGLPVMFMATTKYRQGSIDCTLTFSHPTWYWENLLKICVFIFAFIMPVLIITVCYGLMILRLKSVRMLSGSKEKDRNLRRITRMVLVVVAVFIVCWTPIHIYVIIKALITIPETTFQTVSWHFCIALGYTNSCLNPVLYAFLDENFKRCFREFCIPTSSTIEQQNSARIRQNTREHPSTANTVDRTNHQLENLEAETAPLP

| Compound | Potency [1] | Ratio [5] | Ratio [6] | Ratio [8] | Ratio [9] | Ratio [11] | Ratio [12] | Agonist potency [13] | Relative rate [14] | further results |
| --- | --- | --- | --- | --- | --- | --- | --- | --- | --- | --- |
| O=C(N[C@@H]1CC[C@@]2(O)[C@H]3Cc4ccc(O)c5c4[C@@]2(CCN3CC2CC2)[C@H]1O5)c1ccccc1 | 201 | 1.9 | 0.91 | 1 | 1.4 |  |  |  |  | Agonist potency [2]: 29 nM; Ratio [3]: 2.3; Inhibition [4]: 39%; Inhibition [7]: 50% |
| O=C(CSSc1ccccc1[N+](=O)[O-])N[C@@H]1CCC2(O)C3Cc4ccc(O)c5c4C2(CCN3CC2CC2)C1O5 (stereo not given in full) | 1.1 | 1.8 | 0.5 | 0.98 | 1.3 | 1.3 | 2.5 | 70 |  | inhibition [10]: inactive |
| O=C1C=CC(=O)N1[C@@H]1CCC2(O)C3Cc4ccc(O)c5c4C2(CCN3CC2CC2)C1O5 (stereo not given in full) | 2 | 1.1 | 0.94 | 0.81 | 1.3 | 1.4 | 1.3 | 52 | 450 | Inhibition [7]: 35% |
| O=C(N[C@@H]1CCC2(O)C3Cc4ccc(O)c5c4C2(CCN3CC2CC2)C1O5)C(=O)c1ccccc1 (stereo not given in full) | 24 | 6.5 | 0.93 | 0.87 | 1.48 |  |  | 51 |  | Ratio [3]: 0.51; Inhibition [4]: 22%; Inhibition [15]: 44%; Ratio [16]: 0.56 |
| CCOc1ccc2c(c1)C1(C)CCN(CC3CC3)C(C2=O)C1C (stereo not given) [ETHYLKETAZOCINE] |  |  |  |  |  |  |  |  |  | pIC50 ([17]; Cavia porcellus, Muscle tissue): 8.01 |
| C=CCN1CCC23c4c5ccc(O)c4OC2[C@H](NC(=O)/C=C/C(=O)OC)CCC3(O)C1C5 (stereo not given in full) | 5.8 | 4 | 1 | 1.1 | 2.2 |  | 6.4 |  |  | Inhibition [18]: 40%; Ratio [19]: 1.9; Ratio [20]: 1.7; Agonist potency [21]: 34 |
| 6beta-[(Chloromercuri)acetamido]-17-(cyclopropyl-methyl)-4,5alpha-epoxy-3,14-duhydroxymorphinan Methanesulphonate [listing 1 of 2 here] |  | 0.57 | 1 | 2.6 and 0.9 |  | 1.3 | 4.2 |  |  | Potency ([1]; Muscle tissue): 50; Ratio [22]: 1.2; Ratio [23]: 0.75; inhibition [24]: 26%; Ratio [25]: 1.1; Potency [26]: 54 nM; Ratio [27]: 0.74; inhibition [28]: 20% |
| COC(=O)C=CC(=O)N[C@@H]1CCC2(O)C3Cc4ccc(O)c5c4C2(CCN3CC2CC2)C1O5 (stereo not given in full) |  |  |  |  |  |  |  |  | 0.5 |  |
| CC(=O)/C=C/C(=O)N[C@@H]1CCC2(O)C3Cc4ccc(O)c5c4C2(CCN3CC2CC2)C1O5 (stereo not given in full) | 4.5 | 30 | 0.9 | 5 | 12.5 |  |  | 31 | 225 | inhibition [29]: inactive |
| COC(=O)CCC(=O)N[C@@H]1CCC2(O)C3Cc4ccc(O)c5c4C2(CCN3CC2CC2)C1O5 (stereo not given in full) | 5.3 |  |  |  |  |  |  |  |  | Ratio [22]: 0.92; Inhibition [18]: 10%; Ratio [30]: 1 |
| COC(=O)/C=C/C(=O)N[C@@H]1CC[C@@]2(O)[C@H]3Cc4ccc(O)c5c4[C@@]2(CCN3CC2CC2)[C@H]1O5 | 5 | 10.6 | 1 | 1.1 | 6 |  |  |  | 1 | Ratio [31]: 3.9; Ratio [32]: 18.8; Ratio [33]: 1.3; Ratio [34]: 1.8 |
| O=C(CBr)N[C@@H]1CCC2(O)C3Cc4ccc(O)c5c4C2(CCN3CC2CC2)C1O5 (stereo not given in full) | 58 | 1.4 | 0.73 | 1.5 | 3.3 | 0.78 | 1.7 | 31 |  | Inhibition [7]: 20% |
| C#CC(=O)N[C@@H]1CCC2(O)C3Cc4ccc(O)c5c4C2(CCN3CC2CC2)C1O5 (stereo not given in full) | 56 |  | 0.84 | 1.3 | 2.6 |  |  |  |  | Ratio [3]: 1.06; Inhibition [4]: 53%; Inhibition [15]: 50%; Ratio [35]: 1.5; Ratio [36]: 5 |
| 6beta-[(Chloromercuri)acetamido]-17-(cyclopropyl-methyl)-4,5alpha-epoxy-3,14-duhydroxymorphinan Methanesulphonate [listing 2 of 2 here] |  |  |  |  |  |  |  |  |  | pIC50 [17]: 6.52 |
| C=C(Cl)C(=O)N[C@@H]1CCC2(O)C3Cc4ccc(O)c5c4C2(CCN3CC2CC2)C1O5 (stereo not given in full) | 1.1 | 6 | 0.93 | 1.6 | 13.4 | 0.88 |  |  | 0.4 | inhibition [10]: inactive; Agonist potency [2]: 44 |
| O=C(CN1C(=O)C=CC1=O)N[C@@H]1CCC2(O)C3Cc4ccc(O)c5c4C2(CCN3CC2CC2)C1O5 (stereo not given in full) | 0.6 |  | 0.71 | 1.8 | 1.5 | 0.92 | 3.3 | 240 nM | 450 | Inhibition [18]: 59%; Inhibition [4]: 21%; Ratio [37]: 30; Ratio [38]: 0.71 |
